Compound activity as filed in PubChem.
Only a selection was taken, and hits are over-represented in it overall.
NLRP3 yeast inh = inhibitors of NALP3 inflammasome in yeast | AID 2825 | inhibition, % at 10 µM | Yeast reconstituted NLRP3/ASC/caspase-1, beta-gal luminescence, 24 h | 330,000 tested, 0.39% active;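 active means inhibition of 50% or more; inactive means inhibition below 50%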
T cruzi repl = T. cruzi replication inhibition; T. cruzi beta-gal in NIH3T3, luminescence, 90 h; AID 1885; inhibition, % (test concentration not listed); 300,000 tested, 1.4% active;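 active means mean inhibition across valid replicates above about 55%, limit read from the data; inconclusive means mean below that limit but half or more replicates reach it; inactive means mean below it, under half of replicates reach it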;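 further: signal also drops with host cell toxicity which is not excluded here; higher percent means less beta-gal luminescence so fewer parasites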
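System: Mouse NIH/3T3 fibroblasts infected with β-gal-expressing T. cruzi Tulahuen C4 | Quantity: NIH/3T3 cells, 5,000 per well | Reagent: 5000 reporter trypomastigotes per well | Dosing: Compound pinned at 50 nL/well, DMSO | Schedule: 3 h host attachment, then at least 90 h co-culture | Detection: GalScreen luminescence, 60 min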
L major viab = inhibitors of Leishmania major promastigote growth. Leishmania major promastigotes, resazurin fluorescence viability. inhibition, % at 10 µM. 200,000 tested, 9% active. AID 1063; in the data active means inhibition above about 50%;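 further: promastigotes grown with compound for 44 hours at 28 °C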
Calb FLC = C. albicans growth modulation with fluconazole; C. albicans CaCi-2 + fluconazole, Alamar Blue growth, 48 h; growth inhibition, % (no concentration beside the values); 300,000 tested, 0.57% active;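 active means growth inhibition above about 58% in most replicates, limit read from the data, passing the limit was not always enough; inconclusive means exactly half the replicates above a set limit; inactive means most replicates below a set limit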;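 further: all wells also contain fluconazole at 8 µg/ml as a sub-toxic cotreatment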
NALP1 inh = inhibitors of NALP1 inflammasome in yeast; S. cerevisiae NALP1/ASC/caspase-1 growth, X-gal OD620, 72 h; inhibition, % at 10 µM; 280,000 tested, 0.61% active; AID 2071; in the data active means inhibition mostly above about 24%, no sharp cut-off; inactive means mostly below about 32%
PolyA inh = inhibitors of polyadenylation in S. cerevisiae; activity score, % at 12 µM; S. cerevisiae SKY197-pL101 polyadenylation reporter, beta-gal luminescence; efflux-impaired pdr1/pdr3 knockout yeast; score 100 = 6 SD above DMSO; 300,000 tested, 0.02% active;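 active means lowest replicate activity score at least 50, where 100 means six control SD above control mean; inconclusive means lowest score under 50 but half or more replicates reach 50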;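 further: yeast exposed to compound for 9 h at 30 °C; higher score means more reporter readthrough which indicates perturbed polyadenylation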
A number is an active result; – = inactive; ? = inconclusive; · = no result given.

SMILES	NLRP3 yeast inh	T cruzi repl	L major viab	Calb FLC	NALP1 inh	PolyA inh
Cc1ccc(N2C(=O)CC(Sc3ccccc3C(=O)O)C2=O)cc1C (configuration not stated)	–	–	–	–	36	–
Cc1noc(NS(=O)(=O)c2ccc(NC(=O)c3nn(-c4ccccc4)ccc3=O)cc2)c1C	–	–	·	–	–	–
C[C@H](NC(N)=O)C(=O)OCC(=O)NCc1cccs1	–	–	–	–	–	–
CC(C)N1CCN(Cc2ccc(-c3ccccc3Cl)o2)CC1CCO (configuration not stated)	–	64	–	·	–	·
O=C(NC1CCCCC1)c1cc([N+](=O)[O-])[nH]n1	–	–	–	?	–	–
COc1ccc2c(c1)-c1nc(/N=C/c3c(O)ccc4ccccc34)sc1CC2	·	–	81	–	–	–
O=C(/C=C/c1ccc(Cl)cc1)N(Cc1ccccc1)C1CCS(=O)(=O)C1 (configuration not stated)	–	–	–	–	–	–
CCOC(=O)NC(NC(=O)OCC)C(=O)c1ccc(F)cc1	–	–	–	–	–	–
N/C(Cc1cccc2ccccc12)=N\OC(=O)Cc1cccs1	–	–	–	–	–	–
Cc1ccc(CC(NC(=O)c2ccccc2)C(=O)NC(C)C(=O)O)cc1 (configuration not stated)	–	–	84.0	–	–	–
O=C(N/N=C/c1ccc([N+](=O)[O-])cc1)c1cccc(N2CCCC2=O)c1	–	–	·	–	–	–
COc1ccccc1C(C)NC(=O)C1CCN(S(=O)(=O)c2cccs2)CC1 (configuration not stated)	–	·	·	·	·	·
CCOc1ccc(C(=O)N2CCN(CC(=O)N3CCCC3)CC2)cc1OCC	–	·	·	·	·	·
CC(C)(C)c1[nH]nc2c1C(C1C=CCCC1)C(C#N)=C(N)O2 (configuration not stated)	–	–	83.4	–	–	–
CSc1ccc(CN2CCC(Oc3cccc(C(=O)N4CCCC4)c3)CC2)cc1	–	–	·	–	–	–
CN(/N=C/c1cccnc1)c1cnc2ccccc2n1	–	–	–	–	–	–
COc1ccc(Cn2nnnc2C(CC(C)C)N2CCN(c3ccccc3)CC2)cc1 (configuration not stated)	–	–	–	–	–	–
COc1ccc(/C=C/C(=O)c2cc(Br)ccc2O)cc1OC	–	–	–	–	–	–
O=C(N/C(=C/c1cccc([N+](=O)[O-])c1)C(=O)N1CCCCC1)c1cccs1	–	–	90	–	–	–
Cc1cc(Cl)cc(C)c1OCCCCn1ccnc1	–	?	100	–	–	–
O=C(N/N=C/c1cc([N+](=O)[O-])ccc1O)c1cccc2ccccc12	–	55	·	–	–	–
O=C(COc1ccc(-c2ccccc2)cc1)N/N=C/c1cc(O)ccc1Br	–	–	70	–	–	–
O=C(Nc1ccc(F)cc1F)c1cc(-c2ccc3c(c2)OCO3)on1	–	–	·	–	–	–
Cc1ccc(S(=O)(=O)N2c3ccccc3-c3c(ssc3=S)C2(C)C)cc1	–	55	99	–	–	–
O=C(O)/C(=C\c1cccc([N+](=O)[O-])c1)c1ccc(S(=O)(=O)N2CCCCC2)s1	–	–	·	–	23	–
SMILES	NLRP3 yeast inh	T cruzi repl	L major viab	Calb FLC	NALP1 inh	PolyA inh
Cc1cccc(OCC(O)CN2CCOCC2)c1 (configuration not stated)	–	–	·	–	–	–
OCC1(Cc2ccc(Cl)cc2)CCN(Cc2ccc(Oc3ncccn3)cc2)CC1	–	59	–	–	–	–
CCn1c(C)nc2cc(C(=O)N/N=C/c3ccc(O)c(O)c3O)ccc21	·	–	–	76	–	–
CCOC(=O)C1CCCN(C(=O)CSc2nccn2C)C1 (configuration not stated)	–	–	–	–	–	–
O=C(Nc1ccc(S(=O)(=O)Nc2ccccc2)cc1)c1ccc(CN2CCOCC2)cc1	–	–	82.5	–	–	–
Cc1ccc(-c2nnn(CC(=O)N(CC(=O)NC3CCCCC3)c3ccccc3F)n2)o1	–	–	·	–	–	–
CC1CCN(CC(O)COc2ccc(F)cc2)CC1 (configuration not stated)	–	–	–	–	–	–
COc1ccc(CN2C(=O)Cc3c2nc(N)c2c(N)nc(N4CCCCC4)c(C#N)c32)cc1	–	–	–	–	–	–
O=c1cc(CN2CCC(Cc3ccccc3)CC2)nc2sccn12	–	–	88	–	–	–
Cc1cccc(N2C(=O)CC(Sc3ccccc3C(=O)O)C2=O)c1 (configuration not stated)	–	–	–	–	78	–
CCN(CC)c1ccc(/C=C/c2cccc[n+]2C)c(OC)c1	–	66	·	78	–	–
COc1ccccc1C(=O)NC(=O)COC(=O)c1cc[n+]([O-])cc1	–	–	·	–	·	–
COCC(C)n1c(C)cc(C(=O)CSc2nnnn2-c2ccc(O)cc2)c1C (configuration not stated)	–	–	73	–	–	–
c1ccc(-c2ccccc2OCCCN2CCCCC2)cc1	–	–	95	–	–	–
